The source made the active and inactive calls. No cut-off for these calls is given here.
How the values were obtained:
Mus musculus [1] = assay: Analgesic agonist activity in acetic acid induced mouse writhing assay, subcutaneous administration; assay type: functional; conditions: sc
Procedure, shortened: (§1)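 Test agents given as solutions: salts in distilled water; free bases dissolved by adding 1 N HCl, then further diluted.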

Rattus norvegicus [2] = assay: Analgesic agonist activity in heat stimulus rat tail-flick assay on subcutaneous administration; assay type: functional; conditions: sc; procedure, shortened: as §1
Rattus norvegicus [3] = organism: Rattus norvegicus; assay: Narcotic antagonist activity against an ED80 of morphine in the modified rat tail-flick assay; assay type: functional
Mus musculus [4] = assay: Compound was tested for the analgesic agonist activity in acetic acid induced mouse writhing assay on subcutaneous administration; Inactive at 26 umol/kg.; assay type: functional, organism-based; procedure, shortened: as §1
Mus musculus [5] = assay: Compound was tested for the analgesic agonist activity in acetic acid induced mouse writhing assay on subcutaneous administration; Inactive at 28 umol/kg.; assay type: functional, organism-based; procedure, shortened: as §1
Mus musculus [6] = assay: Compound was tested for the analgesic agonist activity in acetic acid induced mouse writhing assay on subcutaneous administration; Inactive at 20 umol/kg.; assay type: functional, organism-based; procedure, shortened: as §1
Mus musculus [7] = assay: Compound was tested for the analgesic agonist activity in acetic acid induced mouse writhing assay on subcutaneous administration; Inactive at 25 umol/kg; assay type: functional, organism-based; procedure, shortened: as §1
Rattus norvegicus [8] = assay: Compound was tested for analgesic agonist activity in heat stimulus rat tail-flick assay on subcutaneous administration; Inactive at 25 umol/kg; assay type: functional, organism-based; procedure, shortened: as §1
Rattus norvegicus [9] = assay: Compound was tested for the analgesic agonist activity in heat stimulus rat tail-flick assay; Inactive at 26 umol/kg; assay type: functional, organism-based; procedure, shortened: as §1
Mus musculus [10] = assay: Compound was tested for the analgesic agonist activity in acetic acid induced mouse writhing assay on subcutaneous administration; Inactive at 23 umol/kg.; assay type: functional, organism-based; procedure, shortened: as §1
Mus musculus [11] = assay: Compound was tested for the analgesic agonist activity in acetic acid induced mouse writhing assay on subcutaneous administration; Inactive at 25 umol/kg.; assay type: functional, organism-based; procedure, shortened: as §1
Rattus norvegicus [12] = assay: Compound was tested for analgesic agonist activity in heat stimulus rat tail-flick assay on subcutaneous administration; Inactive at 25 mg/kg; assay type: functional, organism-based; design: dose 25 mg/kg; procedure, shortened: as §1
Mus musculus [13] = assay: Compound was tested for the analgesic agonist activity in acetic acid induced mouse writhing assay on subcutaneous administration; Inactive at 16 umol/kg.; assay type: functional, organism-based; procedure, shortened: as §1

COc1ccc2c3c1O[C@H]1[C@H](O)C(C)(C)CC4[C@@H](C2)N(C)CC[C@@]341 (some centres undefined)
ED50 (Mus musculus [1]): 6.5 µmol/kg | ED50 (Rattus norvegicus [2]): 30.4 µmol/kg

COc1ccc2c3c1O[C@H]1[C@@H]4OC[C@]4(C)CC4[C@@H](C2)N(C)CC[C@@]341 (some centres undefined)
ED50 (Mus musculus [1]): 1.9 µmol/kg | ED50 (Rattus norvegicus [2]): > 30 µmol/kg

COc1ccc2c3c1O[C@H]1C(=O)CC[C@H]4[C@@H](C2)N(C)CC[C@]314 [HYDROCODONE]
ED50 (Mus musculus [1]): 2.4 µmol/kg | ED50 (Rattus norvegicus [2]): 5.2 µmol/kg

COc1ccc2c3c1O[C@H]1C(=O)C(C)(C)CC4[C@@H](C2)N(C)CC[C@@]341 (some centres undefined)
ED50 (Mus musculus [1]): 3.9 µmol/kg | ED50 (Rattus norvegicus [2]): 9.8 µmol/kg

COc1ccc2c3c1O[C@H]1[C@H](O)C(C)(C)[C@H](C)C4[C@@H](C2)N(C)CC[C@@]341 (some centres undefined)
ED50 (Mus musculus [1]): 3.8 µmol/kg | ED50 (Rattus norvegicus [2]): 15.6 µmol/kg

CC[C@@H]1C2[C@H]3Cc4ccc(OC)c5c4[C@@]2(CCN3C)[C@@H](O5)C(=O)C1(C)C (some centres undefined)
ED50 (Mus musculus [1]): 4.4 µmol/kg | ED50 (Rattus norvegicus [2]): 13.9 µmol/kg

C[C@H]1[C@H]2Cc3ccc(O)cc3[C@]1(C)CCN2CC1CC1 [CYCLAZOCINE]
ED50 (Mus musculus [1]): 0.41 µmol/kg | ED50 (Rattus norvegicus [3]): 0.81 µmol/kg

COc1ccc2c3c1O[C@H]1[C@@H](O)C=C[C@H]4[C@@H](C2)N(C)CC[C@@]341 [CODEINE]
ED50 (Mus musculus [1]): 10.3 µmol/kg | ED50 (Rattus norvegicus [2]): 75 µmol/kg

CC[C@@H]1C2[C@H]3Cc4ccc(O)c5c4[C@@]2(CCN3CC2CCC2)[C@@H](O5)C(=O)C1(C)C (some centres undefined)
ED50 (Mus musculus [1]): 18.5 µmol/kg | ED50 (Rattus norvegicus [3]): 2.8 µmol/kg

CC[C@@H]1C2[C@H]3Cc4ccc(OC)c5c4[C@@]2(CCN3CC2CCC2)[C@@H](O5)C(=O)C1(C)C (some centres undefined)
ED50 (Mus musculus [1]): > 23 µmol/kg | ED50 (Rattus norvegicus [3]): > 23 µmol/kg

Oc1ccc2c(c1)[C@@]13CCCC[C@@]1(O)[C@@H](C2)N(CC1CCC1)CC3 [BUTORPHANOL]
ED50 (Mus musculus [1]): 0.34 µmol/kg | ED50 (Rattus norvegicus [3]): 2 µmol/kg

C[C@@H]1C2[C@H]3Cc4ccc(O)c5c4[C@@]2(CCN3CC2CCC2)[C@@H](O5)C(=O)C1(C)C (some centres undefined)
ED50 (Mus musculus [1]): > 25 µmol/kg | ED50 (Rattus norvegicus [3]): > 25 µmol/kg

COc1ccc2c3c1O[C@H]1C(=O)C(C)(C)CC4[C@@H](C2)N(CC2CCC2)CC[C@@]341 (some centres undefined)
ED50 (Mus musculus [4]): inactive | ED50 (Rattus norvegicus [3]): > 26 µmol/kg

CC1(C)CC2[C@H]3Cc4ccc(O)c5c4[C@@]2(CCN3CC2CC2)[C@@H](O5)C1=O (some centres undefined)
ED50 (Mus musculus [5]): inactive | ED50 (Rattus norvegicus [3]): 1.2 µmol/kg

CC[C@@H]1C2[C@H]3Cc4ccc(O)c5c4[C@@]2(CCN3C)[C@@H](O5)C(=O)C1(C)C (some centres undefined)
ED50 (Mus musculus [1]): 0.6 µmol/kg | ED50 (Rattus norvegicus [2]): 0.62 µmol/kg

CC[C@@H]1C2[C@H]3Cc4ccc(OC)c5c4[C@@]2(CCN3CC2CC2)[C@@H](O5)C(=O)C1(C)C (some centres undefined)
ED50 (Mus musculus [6]): inactive | ED50 (Rattus norvegicus [3]): > 20 µmol/kg

CC[C@@H]1C2[C@H]3Cc4ccc(OC)c5c4[C@@]2(CCN3C)[C@@H](O5)[C@H](O)C1(CO)CO (some centres undefined)
ED50 (Mus musculus [7]): inactive | ED50 (Rattus norvegicus [8]): inactive

CN1CC[C@]23c4c5ccc(O)c4O[C@H]2C(=O)CC[C@H]3[C@H]1C5 [HYDROMORPHONE]
ED50 (Rattus norvegicus [2]): 1.3 µmol/kg

COc1ccc2c3c1O[C@H]1[C@H](O)C(CO)(CO)[C@H](C)C4[C@@H](C2)N(C)CC[C@@]341 (some centres undefined)
ED50 (Mus musculus [1]): > 26 µmol/kg | ED50 (Rattus norvegicus [9]): inactive

COc1ccc2c3c1O[C@H]1C(=O)C(C)(C)[C@H](C)C4[C@@H](C2)N(CC2CC2)CC[C@@]341 (some centres undefined)
ED50 (Mus musculus [1]): > 26 µmol/kg | ED50 (Rattus norvegicus [3]): 7.3 µmol/kg

CC1(C)CC2[C@H]3Cc4ccc(O)c5c4[C@@]2(CCN3CC2CCC2)[C@@H](O5)C1=O (some centres undefined)
ED50 (Mus musculus [1]): 2.2 µmol/kg | ED50 (Rattus norvegicus [3]): > 24 µmol/kg

COc1ccc2c3c1O[C@H]1C(=O)C(C)(C)[C@H](C)C4[C@@H](C2)N(CC2CCC2)CC[C@@]341 (some centres undefined)
ED50 (Mus musculus [1]): 17.2 µmol/kg | ED50 (Rattus norvegicus [3]): 4.7 µmol/kg

COc1ccc2c3c1O[C@H]1C(=O)C(C)(C)[C@H](C)C4[C@@H](C2)N(C)CC[C@@]341 (some centres undefined)
ED50 (Mus musculus [1]): 2.5 µmol/kg | ED50 (Rattus norvegicus [2]): 4.2 µmol/kg

CC[C@@H]1C2[C@H]3Cc4ccc(OC)c5c4[C@@]2(CCN3C)[C@@H](O5)[C@H](O)C1(C)C (some centres undefined)
ED50 (Mus musculus [1]): 21.5 µmol/kg | ED50 (Rattus norvegicus [2]): > 22 µmol/kg

C[C@@H]1C2[C@H]3Cc4ccc(O)c5c4[C@@]2(CCN3CC2CC2)[C@@H](O5)C(=O)C1(C)C (some centres undefined)
ED50 (Mus musculus [10]): inactive | ED50 (Rattus norvegicus [3]): 0.38 µmol/kg

COc1ccc2c3c1O[C@H]1[C@H](O)C(CO)(CO)CC4[C@@H](C2)N(C)CC[C@@]341 (some centres undefined)
ED50 (Mus musculus [11]): inactive | ED50 (Rattus norvegicus [12]): inactive

CC[C@@H]1C2[C@H]3Cc4ccc(OC)c5c4[C@@]2(CCN3C)[C@@H](O5)[C@@H]2OC[C@]12C (some centres undefined)
ED50 (Mus musculus [1]): 11.1 µmol/kg | ED50 (Rattus norvegicus [2]): > 28 µmol/kg

COc1ccc2c3c1O[C@H]1[C@@H](O)C(C)(C)CC4[C@@H](C2)N(C)CC[C@@]341 (some centres undefined)
ED50 (Mus musculus [1]): 12.7 µmol/kg

COc1ccc2c3c1O[C@H]1C(=O)C(C)(C)CC4[C@@H](C2)N(CC2CC2)CC[C@@]341 (some centres undefined)
ED50 (Mus musculus [1]): 5.3 µmol/kg | ED50 (Rattus norvegicus [3]): 6.7 µmol/kg

CC(C)=CCN1CC[C@@]2(C)c3cc(O)ccc3C[C@@H]1[C@@H]2C
ED50 (Mus musculus [1]): 13 µmol/kg | ED50 (Rattus norvegicus [3]): 36.4 µmol/kg

COc1ccc2c3c1O[C@H]1[C@@H]4OC[C@]4(C)[C@H](C)C4[C@@H](C2)N(C)CC[C@@]341 (some centres undefined)
ED50 (Mus musculus [1]): 1.8 µmol/kg | ED50 (Rattus norvegicus [2]): > 23 µmol/kg

CC[C@@H]1C2[C@H]3Cc4ccc(O)c5c4[C@@]2(CCN3CC2CC2)[C@@H](O5)C(=O)C1(C)C (some centres undefined)
ED50 (Mus musculus [13]): inactive | ED50 (Rattus norvegicus [3]): 2.4 µmol/kg

CN1CC[C@]23c4c5ccc(O)c4O[C@H]2C(=O)C(C)(C)CC3[C@H]1C5 (some centres undefined)
ED50 (Mus musculus [1]): 0.19 µmol/kg | ED50 (Rattus norvegicus [2]): 0.99 µmol/kg

— ChEMBL document CHEMBL1121639, “Analgesic narcotic antagonists. 5. 7,7-Dimethyldihydrocodeinones and 7,7-dimethyldihydromorphinones” (1981)
